Experimental data published in ChEMBL document CHEMBL1121917, “Structure--activity relationships in a broad-spectrum anthelmintic series. Acid chloride phenylhydrazones. 1. Aryl substitutions and chloride variations” (1981).

Assays:
Mus musculus [1] = species on record: Mus musculus; assay: Percent clearance of Nematospiroides dubius from mouse after oral treatment of 0.45 mg/mouse/day; type: functional
Summary of the method: (§1)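 Mice naturally carrying Syphacia obvelata were experimentally infected with Nematospiroides dubius and Hymenolepis nana, then grouped after a 2-week prepatency. Finely ground compound was suspended in aqueous 0.10% carboxymethylcellulose, 0.04% polysorbate 80 and 0.0042% polyparaben, and 0.1 mL was given orally by cannula once daily for 4 days to five mice. Necropsy followed 2 days later, scoring presence or absence of each parasite. Control clearance was subtracted from the treated clearance.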

Ovis aries [2] = assay: Percent reduction in Nematodirus eggs per gram, after treatment with 200 mg/kg dose of compound perorally in sheep; type: functional, Egg; conditions: route oral
Summary of the method: (§2)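 Naturally parasitized lambs were dosed orally at the stated mg/kg. Dosing was either as a suspension of finely ground compound by stomach tube, or as ground compound weighed into gelatin capsules and given by balling gun. Activity was scored by the clinical test method: the decrease in posttreatment helminth eggs per gram.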

Ovis aries [3] = assay: Percent reduction in Oesophagostomum eggs per gram, after treatment with 200 mg/kg dose of compound perorally in sheep; type: functional, Egg; conditions: dose 100 mg/kg; route oral; in the assay text read “100 mg/kg” for “200 mg/kg”; summary of the method: as §2
Mus musculus [4] = species on record: Mus musculus; assay: Percent clearance of Hymenolepis nana from mouse after oral treatment of 0.45 mg/mouse/day; type: functional; summary of the method: as §1
Ovis aries [5] = assay: Percent reduction in Haemonchus eggs per gram, after treatment with 200 mg/kg dose of compound perorally in sheep; type: functional, Egg; conditions: dose 100 mg/kg; route oral; in the assay text read “100 mg/kg” for “200 mg/kg”; summary of the method: as §2
Ovis aries [6] = assay: Percent reduction in Trichuris eggs per gram, after treatment with 200 mg/kg dose of compound perorally in sheep; type: functional, Egg; conditions: dose 100 mg/kg; route oral; in the assay text read “100 mg/kg” for “200 mg/kg”
Summary of the method: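 Naturally parasitized lambs, dosed orally either with a suspension by stomach tube or with finely ground compound in gelatin capsules by balling gun. Activity was scored by the clinical test method, meaning a significant fall in helminth egg counts after treatment.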

Mus musculus [7] = species on record: Mus musculus; assay: Percent clearance of Nematospiroides dubius from mouse after oral treatment of 0.47 mg/mouse/day; type: functional; summary of the method: as §1
Mus musculus [8] = species on record: Mus musculus; assay: Percent clearance of Hymenolepis nana from mouse after oral treatment of 0.47 mg/mouse/day; type: functional; summary of the method: as §1

Compound | Parasite_Clearance (Mus musculus [1]) [%] | Reduction (Ovis aries [2]) [%] | Reduction (Ovis aries [3]) [%] | Parasite_Clearance (Mus musculus [4]) [%] | Reduction (Ovis aries [5]) [%] | Reduction (Ovis aries [6]) [%] | Parasite_Clearance (Mus musculus [7]) [%] | Parasite_Clearance (Mus musculus [8]) [%]
Cl/C(=N\Nc1ccccc1)c1ccccc1 | 100 | 100 | 89 | 40 | 87 | 0 | – | –
Cl/C(=N\Nc1ccccc1)c1ccc(Br)cc1 | – | – | – | – | – | – | 100 | 100
